Measured values: ChEMBL document CHEMBL1156763, “1,8-Naphthyridines VIII. Novel 5-aminoimidazo[1,2-a] [1,8]naphthyridine-6-carboxamide and 5-amino[1,2,4]triazolo[4,3-a] [1,8]naphthyridine-6-carboxamide derivatives showing potent analgesic or anti-inflammatory activity, respectively, and completely devoid of acute gastrolesivity” (Eur J Med Chem, 2010)

Key:
Rattus norvegicus [1] = assay: Acute gastrolesivity in Wistar rat assessed as appearance of gastric damage at 200 mg/kg, po after 5 hrs; format: toxicity, organism-based, Stomach; design: dose 200 mg/kg, route oral; conditions: in vivo
Method in brief: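 Wistar rats (250–300 g), either sex, fasted overnight; compound suspended in 0.5% methylcellulose, single oral gavage at 200 mg kg^-1 (1 mL 100 g^-1). Stomachs excised 5 h later, fixed in 2% formalin, opened along greater curvature, examined by stereomicroscope by blinded observer. Reported as number of animals with gastric damage over treated animals (eight per group).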

Rattus norvegicus [2] = assay: Antiinflammatory activity against carrageenan-induced paw edema in Wistar rat assessed as inhibition of hind paw edema at 100 mg/kg, po administered 1 hr prior to carrageenan challenge measured after 3 hrs relative to control; format: functional
Method in brief: (§1)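 Wistar rats of either sex (250–300 g), fasted overnight, gavaged with compound in 0.5% methylcellulose. 1 h later, 0.1 mL 1% carrageenan injected subcutaneously into the plantar hind paw. Paw volume read by plethysmometer right after injection and 3 h later. Control edema set as 100, % inhibition from swelling difference. Groups of 8–10; Student's t-test.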

Mus musculus [3] = assay: Analgesic activity in Swiss mouse assessed as inhibition of acetic acid-induced writhing response at 50 mg/kg, po administered 1 hr before acetic acid challenge measured for 30 mins relative to control; format: functional
Method in brief: (§2)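 Mice of either sex (25–35 g), fasted overnight, dosed by oral gavage with test agent suspended in 0.5% methylcellulose; controls got vehicle alone. Each hind-limb full extension counted as a writhe over 30 min after the noxious agent. % inhibition from treated vs control writhing; groups of 8–10; Student's t-test. Dosing starts at 100 mg/kg, then halved stepwise.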

Mus musculus [4] = assay: Sedative activity in Swiss mouse assessed as inhibition of spontaneous locomotor activity at 100 mg/kg, po dose measured for every 5 mins up to 90 mins; format: organism-based; design: dose 100 mg/kg, route oral
Method in brief: (§3)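 Overnight-fasted mice given compound (0.5% methylcellulose) or vehicle by oral gavage, then housed singly in an activity cage. Locomotion auto-recorded in 5-min intervals for 90 min; pulses of the final 30 min scored. % inhibition versus controls; runs between 9.00 and 13.00; groups of 8–10; Student's t-test.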

Mus musculus [5] = assay: Analgesic activity in Swiss mouse assessed as inhibition of acetic acid-induced writhing response at 12.5 mg/kg, po administered 1 hr before acetic acid challenge measured for 30 mins relative to control; format: functional; method in brief: as §2
Mus musculus [6] = assay: Analgesic activity in Swiss mouse assessed as inhibition of acetic acid-induced writhing response at 100 mg/kg, po administered 1 hr before acetic acid challenge measured for 30 mins relative to control; format: functional; method in brief: as §2
Mus musculus [7] = assay: Sedative activity in Swiss mouse assessed as inhibition of spontaneous locomotor activity at 50 mg/kg, po dose measured for every 5 mins up to 90 mins; format: organism-based; design: dose 50 mg/kg, route oral; method in brief: as §3
Mus musculus [8] = assay: Analgesic activity in Swiss mouse assessed as inhibition of acetic acid-induced writhing response at 25 mg/kg, po administered 1 hr before acetic acid challenge measured for 30 mins relative to control; format: functional; method in brief: as §2
Rattus norvegicus [9] = assay: Antiinflammatory activity against carrageenan-induced paw edema in Wistar rat assessed as inhibition of hind paw edema at 12.5 mg/kg, po administered 1 hr prior to carrageenan challenge measured after 3 hrs relative to control; format: functional; method in brief: as §1
Rattus norvegicus [10] = assay: Antiinflammatory activity against carrageenan-induced paw edema in Wistar rat assessed as inhibition of hind paw edema at 6.25 mg/kg, po administered 1 hr prior to carrageenan challenge measured after 3 hrs relative to control; format: functional; method in brief: as §1
Rattus norvegicus [11] = assay: Antiinflammatory activity against carrageenan-induced paw edema in Wistar rat assessed as inhibition of hind paw edema at 50 mg/kg, po administered 1 hr prior to carrageenan challenge measured after 3 hrs relative to control; format: functional; method in brief: as §1
Rattus norvegicus [12] = assay: Antiinflammatory activity against carrageenan-induced paw edema in Wistar rat assessed as inhibition of hind paw edema at 25 mg/kg, po administered 1 hr prior to carrageenan challenge measured after 3 hrs relative to control; format: functional; method in brief: as §1
Rattus norvegicus [13] = assay: Antiinflammatory activity against carrageenan-induced paw edema in Wistar rat assessed as inhibition of hind paw edema at 3.12 mg/kg, po administered 1 hr prior to carrageenan challenge measured after 3 hrs relative to control; format: functional; method in brief: as §1
Rattus norvegicus [14] = assay: Antiinflammatory activity against carrageenan-induced paw edema in Wistar rat assessed as inhibition of hind paw edema at 1.6 mg/kg, po administered 1 hr prior to carrageenan challenge measured after 3 hrs relative to control; format: functional; method in brief: as §1
Mus musculus [15] = assay: Sedative activity in Swiss mouse assessed as inhibition of spontaneous locomotor activity at 12.5 mg/kg, po dose measured for every 5 mins up to 90 mins; format: organism-based; design: dose 12.5 mg/kg, route oral; method in brief: as §3
Mus musculus [16] = assay: Analgesic activity in Swiss mouse assessed as inhibition of acetic acid-induced writhing response at 6.25 mg/kg, po administered 1 hr before acetic acid challenge measured for 30 mins relative to control; format: functional; method in brief: as §2
Mus musculus [17] = assay: Sedative activity in Swiss mouse assessed as inhibition of spontaneous locomotor activity at 10 mg/kg, po dose measured for every 5 mins upto 90 mins; format: functional; method in brief: as §3
Rattus norvegicus [18] = assay: Antiinflammatory activity against carrageenan-induced paw edema in Wistar rat assessed as inhibition of hind paw edema at 10 mg/kg, po administered 1 hr prior to carrageenan challenge measured after 3 hrs relative to control; format: functional; method in brief: as §1
Mus musculus [19] = organism: Mus musculus; assay: animal or person; conditions: Swiss, po, read-out: INH

| Compound | Activity (Rattus norvegicus [1]) | inhibition in vivo at 100 mg/kg (Rattus norvegicus [2]) [%] | inhibition in vivo at 50 mg/kg (Mus musculus [3]) [%] | inhibition at 100 mg/kg (Mus musculus [4]) [%] | inhibition in vivo at 12.5 mg/kg (Mus musculus [5]) [%] | inhibition in vivo at 100 mg/kg (Mus musculus [6]) [%] | inhibition at 50 mg/kg (Mus musculus [7]) [%] | inhibition in vivo at 25 mg/kg (Mus musculus [8]) [%] | inhibition in vivo at 12.5 mg/kg (Rattus norvegicus [9]) [%] | inhibition in vivo at 6.25 mg/kg (Rattus norvegicus [10]) [%] | inhibition in vivo at 50 mg/kg (Rattus norvegicus [11]) [%] | inhibition in vivo at 25 mg/kg (Rattus norvegicus [12]) [%] | inhibition in vivo at 3.12 mg/kg (Rattus norvegicus [13]) [%] | inhibition in vivo at 1.6 mg/kg (Rattus norvegicus [14]) [%] | inhibition at 12.5 mg/kg (Mus musculus [15]) [%] | inhibition in vivo at 6.25 mg/kg (Mus musculus [16]) [%] | inhibition in vivo at 10 mg/kg (Mus musculus [17]) [%] | inhibition in vivo at 10 mg/kg (Rattus norvegicus [18]) [%] | inhibition in vivo at 10 mg/kg (Mus musculus [19]) [%] |
| --- | --- | --- | --- | --- | --- | --- | --- | --- | --- | --- | --- | --- | --- | --- | --- | --- | --- | --- | --- |
| CCN(CC)C(=O)c1c(N2CCN(C)CC2)c2cccnc2n2c(C)cnc12 | Non-toxic | 0 | 86 | 80 | 21 | 85 | 20 | 83 |  |  |  |  |  |  |  |  |  |  |  |
| C=CCNc1c(C(=O)N(CC)CC)c2nnc(C(C)C)n2c2ncccc12 | Non-toxic | 60 | 28 | 64 |  | 79 |  |  | 32 | 25 | 49 | 52 |  |  |  |  |  |  |  |
| CCCN(C)c1c(C(=O)N(CC)CC)c2nnc(C(C)C)n2c2ncccc12 | Non-toxic | 71 | 37 | 62 |  | 71 |  |  | 44 | 23 | 55 | 42 |  |  |  |  |  |  |  |
| CCNC(=O)c1c(NCC(C)C)c2cccnc2n2c(C(C)C)nnc12 | Non-toxic | 60 | 21 | 48 |  | 81 |  |  | 49 | 40 | 50 | 47 | 35 | 18 |  |  |  |  |  |
| CCOc1cnc2c(C(=O)N(CC)CC)c(N3CCN(C)CC3)c3cccnc3n12 | Non-toxic | 26 | 62 | 60 | 48 | 97 | 46 | 54 |  |  |  |  |  |  | 15 | 17 |  |  |  |
| CN1C(=O)CN=C(c2ccccc2)c2cc(Cl)ccc21 [DIAZEPAM] |  |  |  |  |  |  |  |  |  |  |  |  |  |  |  |  | 98 |  |  |
| COc1ccc2c(c1)c(CC(=O)O)c(C)n2C(=O)c1ccc(Cl)cc1 [INDOMETHACIN] |  |  |  |  |  |  |  |  |  |  |  |  |  |  |  |  |  | 51 | 84 |
